Results taken from ChEMBL document CHEMBL1126303, “Syntheses and affinities of novel organometallic-labeled estradiol derivatives: a structure-affinity relationship” (J Med Chem, 1992).
Values joined by “and” are separate entries in the source; they are usually repeats but may differ in a detail not shown here. Equal entries are not always repeated.

Target: Estrogen receptor (Ovis aries) (UniProt P49885+Q9TU15)
Experiment: Relative binding affinity against the estrogen receptor using lamb uterine cytosol as a source of receptor and [3H]-estradiol as a tracer
Format: protein assay
Settings: Uterus
In short: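 Competitive radiometric binding on lamb uterine cytosol (105000g supernatant in 0.05 M Tris-HCl, 0.25 M sucrose, 0.1% β-mercaptoethanol, pH 7.4), 5 mg protein/mL. Incubated 3 h at 0 °C with 2 × 10⁻⁹ M [³H]estradiol plus competitor at nine concentrations, 1×10⁻¹⁰ to 1×10⁻⁶ M. Bound/free separated by protamine sulfate precipitation and filtration, then scintillation counting. Logit-transformed; RBA = IC50 estradiol/competitor ×100; mean of two determinations.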

Sequence of Estrogen receptor (Ovis aries) (Q9TU15 whole entry, looked up, chain 1 of 2): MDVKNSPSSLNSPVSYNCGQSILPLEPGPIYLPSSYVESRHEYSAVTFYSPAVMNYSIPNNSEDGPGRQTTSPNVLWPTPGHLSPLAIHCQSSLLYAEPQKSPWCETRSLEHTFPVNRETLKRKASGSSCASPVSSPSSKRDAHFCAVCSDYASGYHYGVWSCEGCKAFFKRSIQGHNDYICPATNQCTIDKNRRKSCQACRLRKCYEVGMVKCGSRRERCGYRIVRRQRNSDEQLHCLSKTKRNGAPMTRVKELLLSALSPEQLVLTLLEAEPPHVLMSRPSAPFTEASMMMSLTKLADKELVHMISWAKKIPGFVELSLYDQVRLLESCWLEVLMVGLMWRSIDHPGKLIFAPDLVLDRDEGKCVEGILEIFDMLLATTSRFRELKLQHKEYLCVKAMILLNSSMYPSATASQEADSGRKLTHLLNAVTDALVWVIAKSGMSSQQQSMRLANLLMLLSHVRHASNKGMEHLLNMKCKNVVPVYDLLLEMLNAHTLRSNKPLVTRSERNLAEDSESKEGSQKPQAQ
Sequence of Estrogen receptor (Ovis aries) (P49885 whole entry, looked up, chain 2 of 2): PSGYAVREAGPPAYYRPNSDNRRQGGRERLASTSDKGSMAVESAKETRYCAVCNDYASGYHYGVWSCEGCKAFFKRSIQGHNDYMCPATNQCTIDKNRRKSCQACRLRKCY

RBA | Molecule
27% | C[C@]12CC[C@@H]3c4ccc(O)cc4CC[C@H]3[C@@H]1CC[C@@]2(O)C#Cc1ccccc1
25% | C[C@]12CC[C@@H]3c4ccc(O)cc4CC[C@H]3[C@@H]1CC[C@@]2(O)c1ccccc1
15% | 17alpha-ferrocenyl-17beta-estradiol
24% | (17-alpha(phenylethynyl)-17beta-estradiol)tricarbonylchromium
11% | (17-alpha-phenyl-17beta-estradiol)tricarbonylchromium
0% | (17alpha)-[Cp Ruphenyl]-17beta-estradiol)][CF3SO3]
0.1% | (alpha,beta)-[Cp Ru(17beta-estradiol)][PF6-]
2.9% | (alpha,beta)-[Cp*Ru(17beta-estradiol)][CF3SO3]
0.1% | [Cp Ru(eta5-17beta-estradienonyl)]
0.44% and 0.46% | alpha [Cp Ru[eta5-17beta-estradienonyl] [BF4]
